Source: ChEMBL document CHEMBL1145082 (J Med Chem, 2003)

Experiments:
[1] = target: 3-phosphoinositide-dependent protein kinase 1 (Homo sapiens) (UniProt O15530); test: Inhibition of human 3-phosphoinositide-dependent protein kinase 1 at 10 uM; design: scale not given: the % may be the effect or the level left
How it was run: (§1)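 Outsourced selectivity panel. Each kinase phosphorylated its own peptide or protein substrate in the presence of 10 µM compound and 10 µM ATP, within the linear time range. Activity given as mean percent of control incubations from duplicate determinations.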

[2] = target: AMP-activated protein kinase, AMPK (Homo sapiens) (UniProt P54646+O43741+P54619+Q9UGJ0+Q9Y478+Q13131+Q9UGI9); test: Inhibition of rat liver AMP-activated Protein Kinase at 10 uM; design: scale not given: the % may be the effect or the level left; conditions: target entry is the homologue from another species
How it was run: (§2)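 Upstate kinase selectivity panel: each kinase phosphorylated its peptide or protein substrate with 10 µM compound present and 10 µM ATP. Reactions were linear with time. Activity is reported as the mean percentage of control incubations, from duplicate determinations.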

[3] = target: Tyrosine-protein kinase Blk (Homo sapiens) (UniProt P51451); test: Inhibition of Blk (B lymphocyte kinase) at 10 uM; design: scale not given: the % may be the effect or the level left; how it was run: as §1
Chain of Tyrosine-protein kinase Blk (Homo sapiens) (P51451 2-505 limits assumed): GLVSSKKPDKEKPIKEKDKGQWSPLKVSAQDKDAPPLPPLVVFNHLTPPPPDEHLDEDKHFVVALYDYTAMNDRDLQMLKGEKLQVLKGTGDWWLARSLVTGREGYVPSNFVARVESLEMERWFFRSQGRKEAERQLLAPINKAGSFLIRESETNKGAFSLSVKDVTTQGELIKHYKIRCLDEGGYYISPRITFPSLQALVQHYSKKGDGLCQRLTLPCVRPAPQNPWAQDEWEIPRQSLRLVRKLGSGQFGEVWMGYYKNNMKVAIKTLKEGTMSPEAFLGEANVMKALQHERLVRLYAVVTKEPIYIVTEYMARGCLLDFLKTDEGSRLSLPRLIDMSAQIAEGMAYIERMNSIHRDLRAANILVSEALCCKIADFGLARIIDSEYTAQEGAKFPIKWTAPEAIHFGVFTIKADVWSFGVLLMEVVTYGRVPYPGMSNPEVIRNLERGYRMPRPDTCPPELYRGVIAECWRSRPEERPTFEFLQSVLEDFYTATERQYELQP

[4] = target: Calcium/calmodulin-dependent protein kinase type IV (Homo sapiens) (UniProt Q16566); test: Inhibition of Calcium/calmodulin-dependent protein kinase type IV at 10 uM; design: scale not given: the % may be the effect or the level left; how it was run: as §1
Chain of Calcium/calmodulin-dependent protein kinase type IV (Homo sapiens) (Q16566 whole entry): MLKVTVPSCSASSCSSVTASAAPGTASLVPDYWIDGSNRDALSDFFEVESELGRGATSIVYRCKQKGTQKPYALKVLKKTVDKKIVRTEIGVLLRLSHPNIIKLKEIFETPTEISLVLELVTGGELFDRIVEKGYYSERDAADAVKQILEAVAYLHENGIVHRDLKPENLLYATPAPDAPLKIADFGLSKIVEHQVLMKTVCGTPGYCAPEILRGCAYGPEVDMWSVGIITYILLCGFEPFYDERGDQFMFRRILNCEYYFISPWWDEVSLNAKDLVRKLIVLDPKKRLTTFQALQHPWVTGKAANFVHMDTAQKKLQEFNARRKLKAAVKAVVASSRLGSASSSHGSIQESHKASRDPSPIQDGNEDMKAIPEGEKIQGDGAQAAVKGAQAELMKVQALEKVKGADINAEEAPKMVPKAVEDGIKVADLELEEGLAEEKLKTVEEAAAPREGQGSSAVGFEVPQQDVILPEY

[5] = target: Cyclin-dependent kinase 2/cyclin E (Homo sapiens) (UniProt P24864+P24941+O96020); test: Inhibition of Cyclin-dependent kinase 2-cyclin E at 10 uM; format: protein-complex assay; design: scale not given: the % may be the effect or the level left; how it was run: as §1
[6] = Inhibition of Casein Kinase I; design: species or system Rattus norvegicus
How it was run: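 Reaction started with 30–150 ng kinase, run 1 h at 30 °C. Peptides captured on streptavidin plates and counted. IC50 from 6–10 concentrations; ≥3 experiments in duplicate; ± SEM.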

Saccharomyces cerevisiae = test: Inhibition of yeast Casein kinase I at 10 uM; design: scale not given: the % may be the effect or the level left; how it was run: as §2
[7] = target: Casein kinase II (Homo sapiens) (UniProt P67870+P68400+P19784); test: Inhibition of human Casein kinase II at 10 uM; format: protein-complex assay; design: scale not given: the % may be the effect or the level left; how it was run: as §1
[8] = target: Tyrosine-protein kinase CSK (Homo sapiens) (UniProt P41240); test: Inhibition of Csk tyrosine kinase at 10 uM; design: scale not given: the % may be the effect or the level left; how it was run: as §1
[9] = target: CDK3/cyclin E (Homo sapiens) (UniProt P24864+O96020+Q00526); test: Inhibition of cyclin-dependent kinase 3-cyclin E at 10 uM; format: protein-complex assay; design: scale not given: the % may be the effect or the level left; how it was run: as §1
[10] = target: CDK6/cyclin D3 (Homo sapiens) (UniProt P30281+Q00534); test: Inhibition of Cyclin-dependent kinase 6-cyclin D3 at 10 uM; format: protein-complex assay; design: scale not given: the % may be the effect or the level left; how it was run: as §1
[11] = target: Cyclin-dependent kinase 7/ cyclin H (Homo sapiens) (UniProt P51946+P50613); test: Inhibition of cyclin-dependent kinase 7-cyclin H at 10 uM; format: protein-complex assay; design: scale not given: the % may be the effect or the level left; how it was run: as §1
[12] = target: Fibroblast growth factor receptor 3 (Homo sapiens) (UniProt P22607); test: Inhibition of Fibroblast growth factor receptor 3 at 10 uM; design: scale not given: the % may be the effect or the level left; how it was run: as §1
[13] = target: Glycogen synthase kinase-3 beta (Homo sapiens) (UniProt P49841); test: Inhibition of human glycogen synthase kinase-3beta (GSK3-beta) at 10 uM; design: scale not given: the % may be the effect or the level left; how it was run: as §2
Chain of Glycogen synthase kinase-3 beta (Homo sapiens) (P49841 whole entry, looked up): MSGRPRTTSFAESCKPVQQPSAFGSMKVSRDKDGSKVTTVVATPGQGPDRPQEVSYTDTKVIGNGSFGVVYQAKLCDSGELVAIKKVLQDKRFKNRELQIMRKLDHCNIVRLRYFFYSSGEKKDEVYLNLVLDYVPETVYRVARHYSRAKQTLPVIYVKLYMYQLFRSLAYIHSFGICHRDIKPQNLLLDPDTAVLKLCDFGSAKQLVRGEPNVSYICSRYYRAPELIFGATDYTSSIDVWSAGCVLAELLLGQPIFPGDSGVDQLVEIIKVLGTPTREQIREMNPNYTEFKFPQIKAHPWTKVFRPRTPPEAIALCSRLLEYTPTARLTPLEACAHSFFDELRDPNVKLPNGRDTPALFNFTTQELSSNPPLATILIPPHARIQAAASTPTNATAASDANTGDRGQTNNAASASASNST

[14] = Increased glycogen synthase activity in HEK293 cells; format: functional, cell-based; conditions: Homo sapiens
How it was run: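 HEK293 cells starved of serum and glucose for 3 h, then exposed to compound or vehicle for 90 min at 37 °C. Cells lysed by three freeze–thaw cycles and lysates clarified. GS activity read as 14C-UDP-glucose incorporation into glycogen, with and without glucose 6-phosphate. EC50 from 6–10 concentrations; ≥3 experiments in duplicate; mean ± SEM.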

[15] = target: Inhibitor of nuclear factor kappa-B kinase subunit alpha (Homo sapiens) (UniProt O15111); test: Inhibition of I kappa-B kinase alpha (IKK) at 10 uM; design: scale not given: the % may be the effect or the level left; how it was run: as §1
[16] = target: MAP kinase-activated protein kinase 2 (Homo sapiens) (UniProt P49137); test: Inhibition of human MAP kinase-activated protein kinase 2 at 10 uM; design: scale not given: the % may be the effect or the level left; how it was run: as §1
Chain of MAP kinase-activated protein kinase 2 (Homo sapiens) (P49137 whole entry, looked up): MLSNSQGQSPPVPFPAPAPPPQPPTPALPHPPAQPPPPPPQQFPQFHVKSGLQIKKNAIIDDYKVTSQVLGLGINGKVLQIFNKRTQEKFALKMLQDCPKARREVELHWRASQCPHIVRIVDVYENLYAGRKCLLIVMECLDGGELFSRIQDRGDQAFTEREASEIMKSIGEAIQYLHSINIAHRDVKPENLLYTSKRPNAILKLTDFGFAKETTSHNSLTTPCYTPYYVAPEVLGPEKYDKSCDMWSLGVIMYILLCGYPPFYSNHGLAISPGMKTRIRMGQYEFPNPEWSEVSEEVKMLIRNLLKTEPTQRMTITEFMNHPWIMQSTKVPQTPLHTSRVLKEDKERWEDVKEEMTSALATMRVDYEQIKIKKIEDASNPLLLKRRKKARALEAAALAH

[17] = target: Mitogen-activated protein kinase 1 (Mus musculus) (UniProt P63085); test: Inhibition of mouse Mitogen-activated protein kinase 2 at 10 uM; design: scale not given: the % may be the effect or the level left; how it was run: as §2
[18] = target: Dual specificity mitogen-activated protein kinase kinase 4 (Mus musculus) (UniProt P47809); test: Inhibition of mouse Mitogen activated protein kinase kinase 4 at 10 uM; design: scale not given: the % may be the effect or the level left; how it was run: as §2
[19] = target: Dual specificity mitogen-activated protein kinase kinase 6 (Homo sapiens) (UniProt P52564); test: Inhibition of human Mitogen activated protein kinase kinase 6 at 10 uM; design: scale not given: the % may be the effect or the level left; how it was run: as §1
Chain of Dual specificity mitogen-activated protein kinase kinase 6 (Homo sapiens) (P52564 whole entry): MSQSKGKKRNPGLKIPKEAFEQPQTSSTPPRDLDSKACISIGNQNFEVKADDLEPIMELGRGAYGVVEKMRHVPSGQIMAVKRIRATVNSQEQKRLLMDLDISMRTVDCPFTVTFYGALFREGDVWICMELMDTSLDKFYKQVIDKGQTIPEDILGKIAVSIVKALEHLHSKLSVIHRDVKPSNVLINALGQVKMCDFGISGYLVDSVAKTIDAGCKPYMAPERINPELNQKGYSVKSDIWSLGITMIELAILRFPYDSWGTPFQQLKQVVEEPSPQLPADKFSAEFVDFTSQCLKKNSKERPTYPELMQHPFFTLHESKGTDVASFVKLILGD

[20] = target: Dual specificity mitogen-activated protein kinase kinase 7 (Homo sapiens) (UniProt O14733); test: Inhibition of human Mitogen activated protein kinase kinase 7 beta at 10 uM; design: scale not given: the % may be the effect or the level left; how it was run: as §1
Chain of Dual specificity mitogen-activated protein kinase kinase 7 (Homo sapiens) (O14733 whole entry): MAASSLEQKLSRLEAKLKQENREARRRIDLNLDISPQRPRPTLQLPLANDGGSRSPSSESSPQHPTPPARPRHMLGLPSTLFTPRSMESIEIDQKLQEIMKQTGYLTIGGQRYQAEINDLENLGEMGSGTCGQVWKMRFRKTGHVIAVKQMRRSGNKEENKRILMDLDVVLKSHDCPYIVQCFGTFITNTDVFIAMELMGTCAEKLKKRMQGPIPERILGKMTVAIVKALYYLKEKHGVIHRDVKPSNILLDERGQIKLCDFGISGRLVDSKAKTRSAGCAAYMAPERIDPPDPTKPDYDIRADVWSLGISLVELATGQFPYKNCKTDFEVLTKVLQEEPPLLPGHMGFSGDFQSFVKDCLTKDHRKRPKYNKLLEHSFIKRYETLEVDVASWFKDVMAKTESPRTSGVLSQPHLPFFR

[21] = target: Platelet-derived growth factor receptor alpha (Homo sapiens) (UniProt P16234); test: Inhibition of Platelet-derived growth factor receptor alpha at 10 uM; design: scale not given: the % may be the effect or the level left; how it was run: as §1
[22] = target: Protein kinase C beta type (Homo sapiens, UniProt P05771); test: Inhibition of human Protein kinase C beta 2 at 10 uM; design: scale not given: the % may be the effect or the level left; how it was run: as §1
[23] = target: RAF proto-oncogene serine/threonine-protein kinase (Homo sapiens) (UniProt P04049); test: Inhibition of human RAF proto-oncogene serine/threonine-protein kinase (c-RAF) at 10 uM; design: scale not given: the % may be the effect or the level left; how it was run: as §1
[24] = target: RAC-alpha serine/threonine-protein kinase (Homo sapiens) (UniProt P31749); test: Inhibition of human Protein kinase B alpha at 10 uM; design: scale not given: the % may be the effect or the level left; how it was run: as §1
[25] = target: RAC-beta serine/threonine-protein kinase (Homo sapiens) (UniProt P31751); test: Inhibition of Protein kinase B beta at 10 uM; design: scale not given: the % may be the effect or the level left; how it was run: as §1
Chain of RAC-beta serine/threonine-protein kinase (Homo sapiens) (P31751 whole entry): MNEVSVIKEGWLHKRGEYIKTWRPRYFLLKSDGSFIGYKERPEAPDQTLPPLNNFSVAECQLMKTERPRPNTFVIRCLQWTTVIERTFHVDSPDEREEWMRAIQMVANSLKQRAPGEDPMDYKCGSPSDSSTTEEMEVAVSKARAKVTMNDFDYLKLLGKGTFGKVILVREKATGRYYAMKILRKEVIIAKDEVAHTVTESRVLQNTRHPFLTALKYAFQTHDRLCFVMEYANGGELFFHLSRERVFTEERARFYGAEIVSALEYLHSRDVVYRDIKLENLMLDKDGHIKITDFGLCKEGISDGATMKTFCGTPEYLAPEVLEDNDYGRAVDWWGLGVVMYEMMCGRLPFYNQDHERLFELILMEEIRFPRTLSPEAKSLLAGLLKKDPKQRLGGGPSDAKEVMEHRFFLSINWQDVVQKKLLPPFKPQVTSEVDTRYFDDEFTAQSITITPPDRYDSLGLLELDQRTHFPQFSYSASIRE

[26] = Inhibitory activity against Protein kinase A was determined
[27] = target: Protein kinase C alpha type (Homo sapiens, UniProt P17252); test: Inhibition of human Protein kinase C alpha at 10 uM; design: scale not given: the % may be the effect or the level left; how it was run: as §1
[28] = target: T1, Protein kinase C theta type (Homo sapiens, UniProt Q04759); test: Inhibition of Protein kinase C theta at 10 uM; design: scale not given: the % may be the effect or the level left; how it was run: as §1
Target sequence in this assay (Q04759 whole entry, looked up): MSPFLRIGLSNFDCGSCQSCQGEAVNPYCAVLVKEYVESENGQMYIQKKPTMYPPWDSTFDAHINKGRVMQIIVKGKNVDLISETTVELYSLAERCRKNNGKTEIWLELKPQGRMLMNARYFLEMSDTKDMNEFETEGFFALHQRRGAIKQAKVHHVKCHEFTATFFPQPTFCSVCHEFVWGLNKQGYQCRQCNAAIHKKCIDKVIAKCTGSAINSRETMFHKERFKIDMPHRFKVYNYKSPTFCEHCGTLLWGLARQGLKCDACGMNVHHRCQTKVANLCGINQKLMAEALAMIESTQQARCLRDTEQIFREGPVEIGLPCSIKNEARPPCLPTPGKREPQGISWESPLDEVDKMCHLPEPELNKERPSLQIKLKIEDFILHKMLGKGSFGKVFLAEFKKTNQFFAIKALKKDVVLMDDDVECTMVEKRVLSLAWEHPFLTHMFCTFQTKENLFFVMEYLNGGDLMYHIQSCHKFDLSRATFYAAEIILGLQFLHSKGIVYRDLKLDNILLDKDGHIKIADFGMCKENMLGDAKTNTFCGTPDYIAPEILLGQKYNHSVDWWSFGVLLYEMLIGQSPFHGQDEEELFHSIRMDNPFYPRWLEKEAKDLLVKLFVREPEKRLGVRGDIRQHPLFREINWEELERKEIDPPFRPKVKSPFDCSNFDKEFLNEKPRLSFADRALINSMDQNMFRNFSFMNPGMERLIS

[29] = target: T1, Protein kinase C theta type; test: Inhibition of Protein kinase C theta
How it was run: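 Recombinant human PKCθ (5–10 mU) with histone H1 (0.1 mg/mL) and 33P-ATP, total ATP 10 µM, in 8 mM MOPS pH 7.0, 0.2 mM EDTA, 10 mM Mg acetate. Run 40 min at room temperature, stopped with phosphoric acid, then P30 filter counting. IC50 from 6–10 concentrations; ≥3 experiments in duplicate; ± SEM.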
Target sequence in this assay (Q04759 whole entry): as the sequence (Q04759 whole entry, looked up) above

[30] = target: Serine/threonine-protein kinase Chk1 (Homo sapiens) (UniProt O14757); test: Inhibition of human Serine/threonine-protein kinase Chk1 at 10 uM; design: scale not given: the % may be the effect or the level left; how it was run: as §2
Chain of Serine/threonine-protein kinase Chk1 (Homo sapiens) (O14757 whole entry): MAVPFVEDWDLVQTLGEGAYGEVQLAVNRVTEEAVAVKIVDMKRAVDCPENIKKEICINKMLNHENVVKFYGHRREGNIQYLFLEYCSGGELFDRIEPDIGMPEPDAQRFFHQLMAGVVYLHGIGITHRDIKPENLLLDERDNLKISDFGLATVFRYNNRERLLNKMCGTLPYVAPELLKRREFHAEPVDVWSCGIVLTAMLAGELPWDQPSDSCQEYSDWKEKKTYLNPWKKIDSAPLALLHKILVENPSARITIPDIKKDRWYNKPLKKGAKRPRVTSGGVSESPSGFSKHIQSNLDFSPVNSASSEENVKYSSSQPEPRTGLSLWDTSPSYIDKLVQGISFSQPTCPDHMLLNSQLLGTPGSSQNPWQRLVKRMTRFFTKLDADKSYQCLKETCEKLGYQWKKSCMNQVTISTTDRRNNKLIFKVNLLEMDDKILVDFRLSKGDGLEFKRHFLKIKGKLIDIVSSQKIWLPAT

[31] = target: Ribosomal protein S6 kinase (P70S6K) (Homo sapiens) (UniProt Q9UBS0+P23443); test: Inhibition of human Ribosomal protein S6 kinase (p70S6K) at 10 uM; format: protein-complex assay; design: scale not given: the % may be the effect or the level left; how it was run: as §2
[32] = target: Proto-oncogene tyrosine-protein kinase Src (Homo sapiens) (UniProt P12931); test: Inhibition of human Src tyrosine kinase at 10 uM; design: scale not given: the % may be the effect or the level left; how it was run: as §2
[33] = target: Mitogen-activated protein kinase 11 (Homo sapiens) (UniProt Q15759); test: Inhibition of human Stress activated protein kinase 2b at 10 uM; design: scale not given: the % may be the effect or the level left; how it was run: as §2
[34] = target: Tyrosine-protein kinase SYK (Homo sapiens) (UniProt P43405); test: Inhibition of Syk protein tyrosine kinase at 10 uM; design: scale not given: the % may be the effect or the level left; how it was run: as §1
[35] = target: Tyrosine-protein kinase Lck (Homo sapiens) (UniProt P06239); test: Inhibition of human p56 Lck tyrosine kinase at 10 uM; design: scale not given: the % may be the effect or the level left; how it was run: as §2

Activity [1]	Activity [2]	Activity [3]	Activity [4]	Activity [5]	IC50 [6]	Activity (Saccharomyces cerevisiae)	Activity [7]	Activity [8]	Activity [9]	Activity [10]	Activity [11]	Activity [12]	Activity [13]	EC50 [14]	Activity [15]	Activity [16]	Activity [17]	Activity [18]	Activity [19]	Compound	also measured
94%	99%	96%	88%	100%	> 10 µM	89%	102%	103%	97%	97%	86%	61%	0%	0.39 µM	98%	85%	88%	107%	85%	O=C1NC(=O)C2=C1c1cn(c3ncccc13)CCOCCOCCOCCOCCn1cc2c2cccnc21	Activity [20]: 132%; Activity [21]: 112%; Activity [22]: 69%; Activity [23]: 97%; Activity [24]: 102%; Activity [25]: 97%; IC50 [26]: > 10 µM; Activity [27]: 94%; Activity [28]: 88%; IC50 [29]: > 10 µM; Activity [30]: 102%; Activity [31]: 93%; Activity [32]: 89%; Activity [33]: 104%; Activity [34]: 72%; Activity [35]: 174%
90%	88%	90%	84%	67%	> 10 µM	84%	105%	84%	72%	97%	85%	58%	0%	0.06 µM	100%	97%	85%	110%	87%	O=C1NC(=O)C2=C1c1cn(c3ncccc13)CCOCCOCCOCCn1cc2c2cccnc21	Activity [20]: 129%; Activity [21]: 130%; Activity [22]: 15%; Activity [23]: 91%; Activity [24]: 97%; Activity [25]: 93%; IC50 [26]: > 10 µM; Activity [27]: 51%; Activity [28]: 71%; IC50 [29]: > 10 µM; Activity [30]: 101%; Activity [31]: 92%; Activity [32]: 90%; Activity [33]: 105%; Activity [34]: 67%; Activity [35]: 194%
